According to ChEMBL document CHEMBL5034013, “Discovery of VNRX-7145 (VNRX-5236 Etzadroxil): An Orally Bioavailable β-Lactamase Inhibitor for Enterobacterales Expressing Ambler Class A, C, and D Enzymes” (J Med Chem, 2021):

What was measured:
[1] = Oral bioavailability in dog at 10 mg/kg administered as cassette dose measured by UPLC-MS/MS analysis; format: ADME, organism-based, Canis lupus familiaris; conditions: in vivo
How it was run: (§1)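 Ester prodrugs are dosed orally. F is the percent absolute oral bioavailability of the parent boronate, corrected for the molecular-weight difference between prodrug and parent.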

[2] = Oral bioavailability in monkey at 10 mg/kg administered as cassette dose measured by UPLC-MS/MS analysis; format: ADME, organism-based, Macaca mulatta; conditions: rhesus monkey, in vivo; how it was run: as §1
[3] = Oral bioavailability in rat at 10 mg/kg administered as cassette dose measured by UPLC-MS/MS; format: ADME, organism-based; conditions: in vivo, 10 mg/kg, in the assay text read “measured” for “administered as cassette dose measured”
How it was run: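 Ester prodrugs are given to rats by oral gavage, some as a cassette with another ester. F is the percent absolute oral bioavailability of the parent, corrected for the MW difference between prodrug and parent.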

[4] = Oral bioavailability in mouse at 5 mg/kg administered as cassette dose measured by UPLC-MS/MS analysis; format: ADME, organism-based; conditions: in vivo; how it was run: as §1
Escherichia coli [5] = experiment: In vivo antibacterial activity against Escherichia coli expressing TEM-1/CTX-M-15 infected in C3H/HeJ mouse assessed as log10 reduction in CFU in bladder at 1 to 300 mg/kg, sc administered every 12 hrs for 3 days starting from 4 days post infection and measured at 7 days post infection (reference value: 5.8 log10CFU); format: functional; conditions: dose 1-300 mg/kg; time 3 day
Escherichia coli [6] = experiment: Antibacterial activity against Escherichia coli J53 expressing SHV-5/TEM-1/AmpC assessed as concentration required to restore ceftibuten activity incubated for 16 to 20 hrs in presence of 1 ug/ml ceftibuten by broth microdilution method; format: functional; conditions: time 16-20 hrs
Klebsiella pneumoniae [7] = experiment: Antibacterial activity against Klebsiella pneumoniae 196477 expressing AmpC/CMY-2/TEM-1/CTX-M-15 assessed as concentration required to restore ceftibuten activity incubated for 16 to 20 hrs in presence of 1 ug/ml ceftibuten by broth microdilution method; format: functional; conditions: time 16-20 hrs
Escherichia coli [8] = experiment: Antibacterial activity against Escherichia coli 786978 expressing KPC assessed as concentration required to restore ceftibuten activity incubated for 16 to 20 hrs in presence of 1 ug/ml ceftibuten by broth microdilution method; format: functional; conditions: time 16-20 hrs
Klebsiella pneumoniae [9] = experiment: Antibacterial activity against Klebsiella pneumoniae 156309 expressing SHV-11/TEM-1/KPC-2 assessed as concentration required to restore ceftibuten activity incubated for 16 to 20 hrs in presence of 1 ug/ml ceftibuten by broth microdilution method; format: functional; conditions: time 16-20 hrs
Escherichia coli [10] = experiment: In vivo antibacterial activity against Escherichia coli expressing TEM-1/CTX-M-15 infected in C3H/HeJ mouse assessed as log10 reduction in CFU in urine at 1 to 300 mg/kg, sc administered every 12 hrs for 3 days starting from 4 days post infection and measured at 7 days post infection (reference value: 6.7 log10CFU); format: functional; conditions: dose 1-300 mg/kg; time 3 day
Klebsiella pneumoniae [11] = experiment: Antibacterial activity against Klebsiella pneumoniae expressing SHV-12/TEM-1 assessed as concentration required to restore ceftibuten activity incubated for 16 to 20 hrs in presence of 1 ug/ml ceftibuten by broth microdilution method; format: functional; conditions: time 16-20 hrs
Escherichia coli [12] = experiment: Antibacterial activity against Escherichia coli 664507 expressing OXA-48 assessed as concentration required to restore ceftibuten activity incubated for 16 to 20 hrs in presence of 1 ug/ml ceftibuten by broth microdilution method; format: functional; conditions: time 16-20 hrs
How it was run: (§2)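 Tested against a 25-strain challenge panel of clinical E. coli and K. pneumoniae isolates carrying ESBL (n = 5), KPC (n = 11), class C (n = 4) or OXA-48 (n = 5) β-lactamases. Ceftibuten was held at 1 μg/mL while the BLI concentration varied. The read-out was the BLI concentration that rescued ceftibuten activity.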

Escherichia coli [13] = experiment: In vivo antibacterial activity against Escherichia coli expressing TEM-1/CTX-M-15 infected in C3H/HeJ mouse assessed as log10 reduction in CFU in kidney at 1 to 300 mg/kg, sc administered every 12 hrs for 3 days starting from 4 days post infection and measured at 7 days post infection (reference value: 6.7 log10CFU); format: functional; conditions: dose 1-300 mg/kg; time 3 day
Escherichia coli [14] = experiment: Antibacterial activity against Escherichia coli expressing CTX-M-15/TEM-1 assessed as concentration required to restore ceftibuten activity incubated for 16 to 20 hrs in presence of 1 ug/ml ceftibuten by broth microdilution method; format: functional; conditions: time 16-20 hrs
Klebsiella pneumoniae [15] = experiment: Antibacterial activity against Klebsiella pneumoniae expressing OXA-48 assessed as concentration required to restore ceftibuten activity incubated for 16 to 20 hrs in presence of 1 ug/ml ceftibuten by broth microdilution method; format: functional; conditions: time 16-20 hrs
Klebsiella pneumoniae [16] = experiment: Antibacterial activity against Klebsiella pneumoniae expressing KPC-3/TEM-1/AmpC assessed as concentration required to restore ceftibuten activity incubated for 16 to 20 hrs in presence of 1 ug/ml ceftibuten by broth microdilution method; format: functional; conditions: time 16-20 hrs
Klebsiella pneumoniae [17] = experiment: Antibacterial activity against Klebsiella pneumoniae expressing SHV-5/KPC-2/TEM-1 assessed as concentration required to restore ceftibuten activity incubated for 16 to 20 hrs in presence of 1 ug/ml ceftibuten by broth microdilution method; format: functional; conditions: time 16-20 hrs
Klebsiella pneumoniae [18] = experiment: Antibacterial activity against Klebsiella pneumonia SI-C05 expressing OXA-48 assessed as concentration required to restore ceftibuten activity incubated for 16 to 20 hrs in presence of 1 ug/ml ceftibuten by broth microdilution method; format: functional; conditions: time 16-20 hrs; how it was run: as §2
[19] = Inhibition of bacterial beta-lactamase OXA-48 using nitrocefin as substrate preincubated for 15 mins followed by substrate addition and measured after 10 mins by spectrophotometric analysis; set-up: species or system Bacteria
How it was run: (§3)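 IC50 is the mean of duplicate runs on separate days. A run was repeated automatically if it differed by more than 20% from the previous result.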

Klebsiella pneumoniae [20] = experiment: Antibacterial activity against Klebsiella pneumonia DOV expressing OXA-48 assessed as concentration required to restore ceftibuten activity incubated for 16 to 20 hrs in presence of 1 ug/ml ceftibuten by broth microdilution method; format: functional; conditions: time 16-20 hrs; how it was run: as §2
Klebsiella pneumoniae [21] = experiment: Antibacterial activity against Klebsiella pneumoniae expressing TEM-1/SHV-12 assessed as concentration required to restore ceftibuten activity incubated for 16 to 20 hrs in presence of 1 ug/ml ceftibuten by broth microdilution method; format: functional; conditions: time 16-20 hrs
[22] = Inhibition of bacterial beta-lactamase SHV-5 using cefotaxime as substrate preincubated for 15 mins followed by substrate addition and measured after 10 mins by spectrophotometric analysis; set-up: species or system Bacteria; how it was run: as §3
[23] = Inhibition of bacterial beta-lactamase AmpC using nitrocefin as substrate preincubated for 15 mins followed by substrate addition and measured after 10 mins by spectrophotometric analysis; set-up: species or system Bacteria; how it was run: as §3
Klebsiella pneumoniae [24] = experiment: Antibacterial activity against Klebsiella pneumoniae expressing SHV-1/TEM-1/KPC-2 assessed as concentration required to restore ceftibuten activity incubated for 16 to 20 hrs in presence of 1 ug/ml ceftibuten by broth microdilution method; format: functional; conditions: time 16-20 hrs
Klebsiella pneumoniae [25] = experiment: Antibacterial activity against Klebsiella pneumoniae expressing SHV-12/TEM-1/KPC-2/AmpC assessed as concentration required to restore ceftibuten activity incubated for 16 to 20 hrs in presence of 1 ug/ml ceftibuten by broth microdilution method; format: functional; conditions: time 16-20 hrs
Klebsiella pneumoniae [26] = experiment: Antibacterial activity against Klebsiella pneumoniae 845661 expressing KPC assessed as concentration required to restore ceftibuten activity incubated for 16 to 20 hrs in presence of 1 ug/ml ceftibuten by broth microdilution method; format: functional; conditions: time 16-20 hrs
Klebsiella pneumoniae [27] = experiment: Antibacterial activity against Klebsiella pneumoniae 845670 expressing KPC assessed as concentration required to restore ceftibuten activity incubated for 16 to 20 hrs in presence of 1 ug/ml ceftibuten by broth microdilution method; format: functional; conditions: time 16-20 hrs
Escherichia coli [28] = experiment: Antibacterial activity against Escherichia coli 664520 expressing OXA-48 assessed as concentration required to restore ceftibuten activity incubated for 16 to 20 hrs in presence of 1 ug/ml ceftibuten by broth microdilution method; format: functional; conditions: time 16-20 hrs; how it was run: as §2
Escherichia coli [29] = experiment: Antibacterial activity against Escherichia coli 849121 expressing KPC assessed as concentration required to restore ceftibuten activity incubated for 16 to 20 hrs in presence of 1 ug/ml ceftibuten by broth microdilution method; format: functional; conditions: time 16-20 hrs
Escherichia coli [30] = experiment: Antibacterial activity against Escherichia coli expressing AmpC/SHV-12/CTX-M-15/TEM-1 assessed as concentration required to restore ceftibuten activity incubated for 16 to 20 hrs in presence of 1 ug/ml ceftibuten by broth microdilution method; format: functional; conditions: time 16-20 hrs
Escherichia coli [31] = experiment: Antibacterial activity against Escherichia coli SI-P026TC expressing CMY-2/TEM-1 assessed as concentration required to restore ceftibuten activity incubated for 16 to 20 hrs in presence of 1 ug/ml ceftibuten by broth microdilution method; format: functional; conditions: time 16-20 hrs
Escherichia coli [32] = experiment: Antibacterial activity against Escherichia coli expressing TEM-1/SHV-12 assessed as concentration required to restore ceftibuten activity incubated for 16 to 20 hrs in presence of 1 ug/ml ceftibuten by broth microdilution method; format: functional; conditions: time 16-20 hrs
Klebsiella pneumoniae [33] = experiment: Antibacterial activity against Klebsiella pneumonia 217917 expressing CMY-2/TEM-1 assessed as concentration required to restore ceftibuten activity incubated for 16 to 20 hrs in presence of 1 ug/ml ceftibuten by broth microdilution method; format: functional; conditions: time 16-20 hrs; how it was run: as §2
[34] = Inhibition of bacterial beta-lactamase KPC-2 using imipenem as substrate preincubated for 15 mins followed by substrate addition and measured after 10 mins by spectrophotometric analysis; set-up: species or system Bacteria; how it was run: as §3
Escherichia coli [35] = experiment: Antibacterial activity against Escherichia coli expressing CTX-M-2 assessed as concentration required to restore ceftibuten activity incubated for 16 to 20 hrs in presence of 1 ug/ml ceftibuten by broth microdilution method; format: functional; conditions: time 16-20 hrs
Klebsiella pneumoniae [36] = experiment: Antibacterial activity against Klebsiella pneumoniae expressing SHV-11/TEM-1/KPC-3 assessed as concentration required to restore ceftibuten activity incubated for 16 to 20 hrs in presence of 1 ug/ml ceftibuten by broth microdilution method; format: functional; conditions: time 16-20 hrs

SMILES: CCC(=O)N[C@H]1Cc2cccc(C(=O)OCOC(=O)C(C)(C)C)c2OB1O
- bioavailability [1]: 42%
- bioavailability [2]: 52%
- bioavailability [3]: 99%
- bioavailability [4]: 42%

SMILES: Nc1nc(/C(=C/CC(=O)O)C(=O)N[C@@H]2C(=O)N3C(C(=O)O)=CCS[C@H]23)cs1 [CEFTIBUTEN]
- Activity (Escherichia coli [5]): 2 log10CFU/ml
- Activity (Escherichia coli [6]): 256 µg/mL
- Activity (Klebsiella pneumoniae [7]): 4 µg/mL
- Activity (Escherichia coli [8]): 8 µg/mL
- Activity (Klebsiella pneumoniae [9]): 256 µg/mL
- Activity (Escherichia coli [10]): 2 log10CFU/ml
- Activity (Klebsiella pneumoniae [11]): 32 µg/mL
- Activity (Escherichia coli [12]): 128 µg/mL
- Activity (Escherichia coli [13]): 2 log10CFU/ml
- Activity (Escherichia coli [14]): 128 µg/mL
- Activity (Klebsiella pneumoniae [15]): 256 µg/mL

SMILES: CC(=O)CCC(=O)N[C@H]1Cc2cccc(C(=O)O)c2OB1O
- Activity (Klebsiella pneumoniae [16]): 0.5 µg/mL
- Activity (Escherichia coli [6]): 0.03 µg/mL
- Activity (Klebsiella pneumoniae [17]): <=0.002 ug ml-1
- Activity (Klebsiella pneumoniae [18]): 0.06 µg/mL
- Activity (Klebsiella pneumoniae [7]): 0.06 µg/mL
- IC50 [19]: 1450 nM
- Activity (Klebsiella pneumoniae [20]): 0.06 µg/mL
- Activity (Escherichia coli [8]): 1 µg/mL
- Activity (Klebsiella pneumoniae [21]): 0.016 µg/mL
- IC50 [22]: 25 nM
- IC50 [23]: 8 nM
- Activity (Klebsiella pneumoniae [9]): 2 µg/mL
- Activity (Klebsiella pneumoniae [24]): 4 µg/mL
- Activity (Klebsiella pneumoniae [25]): 0.5 µg/mL
- Activity (Klebsiella pneumoniae [26]): 4 µg/mL
- Activity (Klebsiella pneumoniae [27]): <=0.002 ug ml-1
- Activity (Escherichia coli [28]): 4 µg/mL
- Activity (Klebsiella pneumoniae [11]): 0.06 µg/mL
- Activity (Escherichia coli [29]): <=0.002 ug ml-1
- Activity (Escherichia coli [12]): 0.06 µg/mL
- Activity (Escherichia coli [30]): 0.016 µg/mL
- Activity (Escherichia coli [31]): 0.5 µg/mL
- Activity (Escherichia coli [32]): 0.016 µg/mL
- Activity (Klebsiella pneumoniae [33]): 0.12 µg/mL
- IC50 [34]: 116 nM
- Activity (Escherichia coli [14]): 0.12 µg/mL
- Activity (Escherichia coli [35]): <=0.002 ug ml-1
- Activity (Klebsiella pneumoniae [15]): 4 µg/mL
- Activity (Klebsiella pneumoniae [36]): 0.25 µg/mL
